In ChEMBL document CHEMBL1141853, “A cyclitol derivative as a replication inhibitor from the marine sponge Petrosia sp” (1999):
≈ marks a conversion by molar mass, not a printed value. Calls of active or inactive are those of the source. The calls are words filed in the database; no cut-off is given here.

Assays:
[1] = test system: Simian virus 40; test: Inhibition of SV40 DNA replication in human HeLa cells at 800 uM; type: functional; details: Betapolyomavirus macacae, read-out: INH
In short: (§1)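 Cell-free SV40 replication using HeLa cytosolic extract, SV40 T-Ag (0.6 µg) and SV40 origin pUC DNA (0.3 µg). Buffer is 40 mM creatine phosphate-di-Tris pH 7.7, creatine kinase, 7 mM MgCl2, 0.5 mM DTT, 4 mM ATP, rNTPs, dNTPs and 25 µM [3H]dTTP. Incubated 90 min at 37 °C; acid-insoluble radioactivity measured. Products separated on 1% agarose gel and autoradiographed.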

[2] = test system: SK-OV-3; test: Cytotoxicity against human SKOV3 cells; type: functional; details: read-out: ED50 (the source's name)
[3] = test system: A549; test: Cytotoxicity against human A549 cells; type: functional; details: read-out: ED50 (the source's name)
[4] = target: T1, DNA topoisomerase 1 (Homo sapiens) (UniProt P11387); test: Inhibition of human DNA topoisomerase 1 assessed as effect on relaxation of superhelical plasmid
T1 sequence (whole entry): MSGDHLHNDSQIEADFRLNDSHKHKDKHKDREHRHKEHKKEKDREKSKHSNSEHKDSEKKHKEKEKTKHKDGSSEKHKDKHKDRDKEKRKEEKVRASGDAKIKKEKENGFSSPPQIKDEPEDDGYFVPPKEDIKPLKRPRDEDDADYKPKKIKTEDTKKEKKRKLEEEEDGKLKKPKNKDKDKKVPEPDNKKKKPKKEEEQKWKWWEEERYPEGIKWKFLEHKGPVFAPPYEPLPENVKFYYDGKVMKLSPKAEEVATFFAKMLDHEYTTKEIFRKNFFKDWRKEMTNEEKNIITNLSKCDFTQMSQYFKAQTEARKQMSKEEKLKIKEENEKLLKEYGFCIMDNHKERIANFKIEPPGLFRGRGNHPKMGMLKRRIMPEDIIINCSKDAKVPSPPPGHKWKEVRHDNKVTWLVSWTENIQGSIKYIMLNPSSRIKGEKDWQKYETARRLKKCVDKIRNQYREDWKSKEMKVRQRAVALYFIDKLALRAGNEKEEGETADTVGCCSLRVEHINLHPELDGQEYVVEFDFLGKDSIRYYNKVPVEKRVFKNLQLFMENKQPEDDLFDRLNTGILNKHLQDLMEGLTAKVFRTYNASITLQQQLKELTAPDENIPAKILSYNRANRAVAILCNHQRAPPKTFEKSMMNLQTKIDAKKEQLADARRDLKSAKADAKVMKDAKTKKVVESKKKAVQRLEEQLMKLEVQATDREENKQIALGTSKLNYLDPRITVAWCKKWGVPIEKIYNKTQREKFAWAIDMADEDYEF

[5] = test system: XF498; test: Cytotoxicity against human XF498 cells; type: functional; details: read-out: ED50 (the source's name)
[6] = test system: HCT-15; test: Cytotoxicity against human HCT-15 cells; type: functional; details: read-out: ED50 (the source's name)
[7] = test system: SK-MEL-2; test: Cytotoxicity against human SK-MEL-2 cells; type: functional; details: read-out: ED50 (the source's name)
[8] = test system: Simian virus 40; test: Inhibition of SV40 DNA replication in human HeLa cells; type: functional, organism-based; details: Betapolyomavirus macacae; in short: as §1

CCCCCCC(C)CCCCCCCCCOC[C@H](O)COC1[C@@H](O)[C@H](O)[C@@H](O)[C@@H]1O (stereo partly drawn) [SACROTRIDE A]
inhibition at 800 µM [1]: > 90% | EC50 [2]: 9.5 µg/mL (≈ 20.5 µM) | EC50 [3]: > 10 µg/mL | Activity [4]: inactive | EC50 [5]: 9.8 µg/mL (≈ 21.2 µM) | EC50 [6]: 9.4 µg/mL (≈ 20.3 µM) | EC50 [7]: > 10 µg/mL | Activity [8]: Dose-dependent effect
